Measured values as given in ChEMBL document CHEMBL4024752, “Noncovalent Protein Arginine Deiminase (PAD) Inhibitors Are Efficacious in Animal Models of Multiple Sclerosis” (J Med Chem, 2017).
One block for each molecule: values may come before it. Active and inactive are the calls of the source. The calls are words filed in the database; no cut-off is given here.

What was measured:
[1] = system: Mus musculus; experiment: Antiinflammatory activity in MOG (35 to 55 residues)-induced C57BL/6 mouse autoimmune encephalomyelitis model assessed as improvement in physical disability at 50 mg/kg, ip administered daily measured on day 35 post immunization; format: functional, organism-based
In short: (§1)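 Female C57BL/6 mice, 8 weeks old, were immunized s.c. with 100 µg MOG peptide in CFA, plus 400 ng pertussis toxin i.p. at immunization and again at 48 h. Daily i.p. dosing at 50 mg/kg in PBS (pH 7.5) began at clinical score 2 and continued up to 60 days. Controls got an equal volume of PBS (n=5 vs 7). Clinical score and body weight were recorded daily.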

[2] = system: Mus musculus; experiment: Antiinflammatory activity in MOG (35 to 55 residues)-induced C57BL/6 mouse autoimmune encephalomyelitis model assessed as survival rate at 50 mg/kg, ip administered daily up to 60 days (reference value: 80%); format: functional; conditions: C57BL/6, ip, 1440 h
[3] = system: Mus musculus; experiment: Antiinflammatory activity in MOG (35 to 55 residues)-induced C57BL/6 mouse autoimmune encephalomyelitis model assessed as reduction in inflammation in spinal cord at 50 mg/kg, ip administered daily measured at day 60 post immunization; format: functional, organism-based; conditions: in the assay text read “brain” for “spinal cord”
In short: (§2)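 MOG/CFA-immunized female C57BL/6 mice were treated daily at 50 mg/kg i.p. in PBS from score 2 for up to 60 days; controls received PBS. At study end, brain and spinal cord sections were stained with H&E and Luxol Fast Blue. Inflammation was quantified as inflamed area over total tissue area by positive pixel count.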

[4] = system: Mus musculus; experiment: Antiinflammatory activity in MOG (35 to 55 residues)-induced C57BL/6 mouse autoimmune encephalomyelitis model assessed as reduction in lesions in cerebellum at 50 mg/kg, ip administered daily up to 60 days by LFB/H and E staining based assay; format: functional, organism-based; in short: as §2
[5] = system: Mus musculus; experiment: Antiinflammatory activity in MOG (35 to 55 residues)-induced C57BL/6 mouse autoimmune encephalomyelitis model assessed as reduction in lesions in olfactory tract at 50 mg/kg, ip administered daily up to 60 days by LFB/H and E staining based assay; format: functional, organism-based; in short: as §2
[6] = system: Mus musculus; experiment: Antiinflammatory activity in MOG (35 to 55 residues)-induced C57BL/6 mouse autoimmune encephalomyelitis model assessed as reduction in lesions in internal capsule at 50 mg/kg, ip administered daily by LFB/H and E staining based assay; format: functional, organism-based; in short: as §2
[7] = system: Mus musculus; experiment: Antiinflammatory activity in MOG (35 to 55 residues)-induced C57BL/6 mouse autoimmune encephalomyelitis model assessed as reduction in accumulation of CD3 positive T-cells in brain at 50 mg/kg, ip administered daily up to 60 days by immunohistochemistry; format: functional, organism-based
In short: (§3)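 MOG/CFA-immunized female C57BL/6 mice were dosed daily at 50 mg/kg i.p. in PBS from score 2 for up to 60 days; PBS controls n=5, treated n=7. Brain sections were immunostained with anti-CD3. Stained cells per µm² were averaged over randomly selected areas.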

[8] = system: Mus musculus; experiment: Antiinflammatory activity in MOG (35 to 55 residues)-induced C57BL/6 mouse autoimmune encephalomyelitis model assessed as reduction in accumulation of CD3 positive T-cells in internal capsule at 50 mg/kg, ip administered daily up to 60 days by immunohistochemistry; format: functional, organism-based; in short: as §3
[9] = system: Mus musculus; experiment: Antiinflammatory activity in MOG (35 to 55 residues)-induced C57BL/6 mouse autoimmune encephalomyelitis model assessed as reduction in accumulation of CD3 positive T-cells in cerebellum at 50 mg/kg, ip administered daily up to 60 days by immunohistochemistry; format: functional, organism-based; in short: as §3
[10] = Elimination rate constant in C57BL/6 mouse serum at 50 mg/kg, ip administered as single dose measured up to 360 mins by UPLC-MS analysis; format: ADME, organism-based
In short: (§4)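 Healthy female C57BL/6 mice (n = 27, 18–22 g) received one i.p. dose of 50 mg/kg, given as a 10 mg/mL aqueous solution (equimolar HCl, pH raised to 6 with NaHCO3). Blood and brain were sampled at 0, 5, 15, 30, 45, 60, 120, 240 and 360 min, 3 mice per time point. Samples were spiked with benzophenone internal standard, lyophilized, extracted into methanol, and quantified by C18 UPLC-MS.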

[11] = Half life in C57BL/6 mouse serum at 50 mg/kg, ip administered as single dose by UPLC-MS analysis; format: ADME, organism-based; in short: as §4
[12] = Cmax in C57BL/6 mouse serum at 50 mg/kg, ip administered as single dose measured up to 360 mins by UPLC-MS analysis; format: ADME, organism-based; design: dose 50 mg/kg, route intraperitoneal; in short: as §4
[13] = Tmax in C57BL/6 mouse serum at 50 mg/kg, ip administered as single dose measured up to 360 mins by UPLC-MS analysis; format: ADME, organism-based; in short: as §4
[14] = AUC (0 to 360 mins) in C57BL/6 mouse serum at 50 mg/kg, ip administered as single dose by UPLC-MS analysis; format: ADME, organism-based; design: dose 50 mg/kg, time < 6 hr, route intraperitoneal; in short: as §4
[15] = Elimination rate constant in C57BL/6 mouse brain at 50 mg/kg, ip administered as single dose measured up to 360 mins by UPLC-MS analysis; format: ADME, organism-based; in short: as §4
[16] = Half life in C57BL/6 mouse brain at 50 mg/kg, ip administered as single dose by UPLC-MS analysis; format: ADME, organism-based; in short: as §4
[17] = Cmax in C57BL/6 mouse brain at 50 mg/kg, ip administered as single dose measured up to 360 mins by UPLC-MS analysis; format: ADME, organism-based; design: dose 50 mg/kg, route intraperitoneal; in short: as §4
[18] = Tmax in C57BL/6 mouse brain at 50 mg/kg, ip administered as single dose measured up to 360 mins by UPLC-MS analysis; format: ADME, organism-based; in short: as §4
[19] = AUC (0 to 360 mins) in C57BL/6 mouse brain at 50 mg/kg, ip administered as single dose by UPLC-MS analysis; format: ADME, organism-based; design: time < 6 hr, dose 50 mg/kg, route intraperitoneal; in short: as §4
[20] = system: Mus musculus; experiment: Toxicity in MOG (35 to 55 residues)-induced C57BL/6 mouse autoimmune encephalomyelitis model assessed as bdoy weight cahnges at 50 mg/kg, ip administered daily up to 60 days; format: organism-based; conditions: in vivo, 1440 h; in short: as §1
[21] = biological target: Protein-arginine deiminase type-4 (Homo sapiens, UniProt Q9UM07); experiment: Inhibition of full length human GST-tagged PAD4 expressed in baculovirus infected Sf9 insect cells preincubated for 30 mins followed by substrate addition measured after 30 mins
[22] = biological target: T1, Protein-arginine deiminase type-1 (Homo sapiens, UniProt Q9ULC6); experiment: Inhibition of full length human GST-tagged PAD1 expressed in baculovirus infected Sf9 insect cells preincubated for 30 mins followed by substrate addition measured after 30 mins
T1 sequence (Q9ULC6 whole entry): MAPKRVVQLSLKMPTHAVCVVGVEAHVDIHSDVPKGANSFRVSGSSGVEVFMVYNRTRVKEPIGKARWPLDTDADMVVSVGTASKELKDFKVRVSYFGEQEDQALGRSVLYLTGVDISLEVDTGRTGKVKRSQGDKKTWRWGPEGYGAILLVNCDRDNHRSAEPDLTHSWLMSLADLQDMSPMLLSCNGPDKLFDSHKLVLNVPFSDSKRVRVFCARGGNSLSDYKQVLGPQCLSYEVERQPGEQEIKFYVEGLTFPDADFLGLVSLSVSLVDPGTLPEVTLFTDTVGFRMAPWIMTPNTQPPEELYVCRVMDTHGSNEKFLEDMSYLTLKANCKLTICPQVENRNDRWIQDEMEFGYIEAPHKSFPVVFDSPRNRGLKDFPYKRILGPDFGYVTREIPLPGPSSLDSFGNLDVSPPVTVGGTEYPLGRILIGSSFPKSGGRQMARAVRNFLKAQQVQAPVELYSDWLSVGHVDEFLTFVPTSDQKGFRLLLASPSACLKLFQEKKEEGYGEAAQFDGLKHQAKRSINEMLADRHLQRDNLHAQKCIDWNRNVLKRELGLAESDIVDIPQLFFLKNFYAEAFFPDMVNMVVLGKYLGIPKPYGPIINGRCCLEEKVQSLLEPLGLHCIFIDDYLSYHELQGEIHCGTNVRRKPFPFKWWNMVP
In short: (§5)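 Colorimetric citrulline assay at 37 °C in 100 mM Tris, 100 mM NaCl, 10 mM CaCl2, 5 mM DTT, pH 7.5, with about 5% DMSO. Enzyme (hPAD1 50 nM, mPAD2 100 nM) was preincubated with inhibitor (0.1–10 mM) for 30 min. Substrate was then added at 5 mM final for a further 30 min. Diacetyl monoxime/thiosemicarbazide reagent was added, samples were boiled 15 min, and A530 was read.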

[23] = biological target: Protein-arginine deiminase type-2 (Mus musculus, UniProt Q08642); experiment: Inhibition of full length mouse GST-tagged PAD2 expressed in baculovirus infected Sf9 insect cells preincubated for 30 mins followed by substrate addition measured after 30 mins; in short: as §5
Sequence of Protein-arginine deiminase type-2 (Q08642 whole entry): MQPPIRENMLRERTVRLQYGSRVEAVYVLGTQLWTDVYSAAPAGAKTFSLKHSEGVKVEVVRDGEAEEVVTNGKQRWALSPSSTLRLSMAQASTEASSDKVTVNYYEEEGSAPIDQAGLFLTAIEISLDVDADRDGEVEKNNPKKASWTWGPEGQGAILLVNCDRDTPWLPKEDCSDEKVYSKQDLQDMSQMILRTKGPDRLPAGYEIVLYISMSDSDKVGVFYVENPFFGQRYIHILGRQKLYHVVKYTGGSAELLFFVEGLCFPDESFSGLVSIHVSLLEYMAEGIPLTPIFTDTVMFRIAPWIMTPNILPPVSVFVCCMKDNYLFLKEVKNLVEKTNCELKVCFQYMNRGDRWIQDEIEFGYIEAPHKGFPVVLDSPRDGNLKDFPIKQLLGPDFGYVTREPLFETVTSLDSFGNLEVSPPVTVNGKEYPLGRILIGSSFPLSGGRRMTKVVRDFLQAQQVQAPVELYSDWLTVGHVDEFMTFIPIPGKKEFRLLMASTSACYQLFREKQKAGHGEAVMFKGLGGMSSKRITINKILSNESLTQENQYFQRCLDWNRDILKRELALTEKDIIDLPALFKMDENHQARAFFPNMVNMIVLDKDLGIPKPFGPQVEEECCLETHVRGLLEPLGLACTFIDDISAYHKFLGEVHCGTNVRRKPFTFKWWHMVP

Sequence of Protein-arginine deiminase type-4 (Q9UM07 whole entry): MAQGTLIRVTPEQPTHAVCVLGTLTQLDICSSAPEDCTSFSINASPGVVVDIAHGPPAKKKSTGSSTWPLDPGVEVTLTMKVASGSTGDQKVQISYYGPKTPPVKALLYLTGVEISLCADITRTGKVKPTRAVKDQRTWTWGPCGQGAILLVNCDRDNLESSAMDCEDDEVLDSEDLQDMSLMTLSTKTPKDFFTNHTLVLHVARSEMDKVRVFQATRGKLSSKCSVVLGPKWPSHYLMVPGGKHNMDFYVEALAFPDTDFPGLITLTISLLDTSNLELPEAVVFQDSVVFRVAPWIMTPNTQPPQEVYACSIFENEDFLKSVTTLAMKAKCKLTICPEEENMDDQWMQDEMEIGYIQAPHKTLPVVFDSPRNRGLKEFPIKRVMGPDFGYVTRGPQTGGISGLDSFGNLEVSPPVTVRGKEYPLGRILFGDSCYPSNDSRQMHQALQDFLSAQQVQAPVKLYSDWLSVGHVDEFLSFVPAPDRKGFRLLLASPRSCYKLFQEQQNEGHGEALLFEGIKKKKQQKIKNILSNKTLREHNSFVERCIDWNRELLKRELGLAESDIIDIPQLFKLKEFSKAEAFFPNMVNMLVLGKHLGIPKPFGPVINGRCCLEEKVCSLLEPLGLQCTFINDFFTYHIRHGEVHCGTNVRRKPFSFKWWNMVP

SMILES: Cl.Cn1cccc1C(=O)N[C@@H](CCn1ccnc1)C(=O)NCc1ccccc1
- Activity [1]: Active
- survival at 50 mg/kg [2]: 100%
- Activity [3]: Active
- Activity [4]: Active
- Activity [5]: Active
- Activity [6]: Active
- Activity [7]: Active
- Activity [8]: Active
- Activity [9]: Active
- k el at 6 h [10]: 0.000333 s⁻¹
- half-life [11]: 34.8 min
- Cmax [12]: 12 µg/mL
- Tmax [13]: 15 min
- AUC(0-t) at 6 h [14]: 8.46 µg·h/mL
- k el at 6 h [15]: 0.0003 s⁻¹
- half-life [16]: 38.5 min
- Cmax [17]: 0.17 µg/mL
- Tmax [18]: 15 min
- AUC(0-t) at 6 h [19]: 0.105 µg·h/mL
- Activity [20]: Non-Toxic

- Ki [21]: 2820 µM
- Ki [22]: 1090 µM
- Ki [23]: 282 µM
SMILES: O=C(N[C@@H](CCn1ccnn1)C(=O)NCc1ccccc1)c1ccco1

- Ki [22]: 112 µM
- Ki [23]: 71 µM
SMILES: Cn1cccc1C(=O)N[C@@H](CCn1ccnn1)C(=O)NCc1ccccc1
